Screening data: PubChem BioAssay, several laboratories
Rows were chosen to be rich in hits. Some 2.9% of all compounds tested hit in one or more screens of this group.
Wee1 stabilizer = inhibitors of human Wee1 degradation; HeLa Luc-Wee1K328M stability, luciferase luminescence; 100% = proteasome inhibitor MG132 effect; reporter increase, % at 5 µM; 1.2% of 220,000 active;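 active = activation above the mean of all tested compounds plus 3 SD, set per screening run, cut at about 8.8% in these data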;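 note: cells exposed to compound for 20 h before luminescence read; 0% = DMSO alone and 100% = MG132 at 30 µM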
Target sequence (P30291 whole entry K328M): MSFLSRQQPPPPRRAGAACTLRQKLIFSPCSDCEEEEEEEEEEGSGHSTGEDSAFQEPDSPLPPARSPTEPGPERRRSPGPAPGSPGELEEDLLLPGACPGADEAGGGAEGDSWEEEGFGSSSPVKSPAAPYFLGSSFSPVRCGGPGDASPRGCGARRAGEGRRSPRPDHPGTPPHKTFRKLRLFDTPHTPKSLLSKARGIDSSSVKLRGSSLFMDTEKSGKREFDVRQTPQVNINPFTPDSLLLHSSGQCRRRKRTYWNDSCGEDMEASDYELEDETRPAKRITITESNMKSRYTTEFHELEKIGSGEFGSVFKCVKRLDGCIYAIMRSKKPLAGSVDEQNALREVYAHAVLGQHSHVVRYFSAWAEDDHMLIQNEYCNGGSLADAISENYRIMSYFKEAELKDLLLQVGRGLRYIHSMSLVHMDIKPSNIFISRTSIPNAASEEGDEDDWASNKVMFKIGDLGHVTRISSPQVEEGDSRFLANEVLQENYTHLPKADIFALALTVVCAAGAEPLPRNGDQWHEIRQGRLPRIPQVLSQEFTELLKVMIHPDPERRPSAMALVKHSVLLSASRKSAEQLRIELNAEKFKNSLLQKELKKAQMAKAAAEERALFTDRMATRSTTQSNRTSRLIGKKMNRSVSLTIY
Runt-CBFb FRET = Runt domain-CBFb interaction inhibition. Q01196+Q13951. Cerulean-Runt/Venus-CBFb FRET ratio 530/480, 1 h. inhibition, % at 20 µM. 0.46% of 220,000 active. AID 1496;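 active = inhibition over about 50% at 20 µM in the single-dose screen, limit read from the data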;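 note: 0% = DMSO wells and 100% = excess unlabeled CBFb competitor control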
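Reagent – Venus-CBFb binding partner, 100 nM · Assay system – Cerulean-tagged RUNX1 Runt domain (FRET donor) fusion protein · Input – 100 nM per protein · Incubation – two 1 h room-temperature incubations shielded from light · Measured by – FRET fluorescence · Medium – Tris buffer pH 7.5 with salts and BSA · Benchmarks – unlabeled CBFb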
RanGTP-Imp inh = disruptors of Ran-importin-beta complex formation – biochemical, FRET, CFP-Ran, YFP-importin-beta, homogeneous, primary screen | AID 2216 | cell-free CFP-Ran/YFP-importin-beta FRET ratio | 1.1% of 300,000 active | inhibition, % (concentration not given with the values);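 active = more than half of the replicate wells show a fall in the fluorescence ratio signal beyond about 16%, limit read from the data, passing the limit was not always enough; inconclusive = exactly half of the replicate wells pass the set limit; inactive = fewer than half of replicates pass the limit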;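 note: 0% = DMSO wells and 100% = Ran loaded with GDP instead of GTP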
AI-2 QS modul = modulators of Vibrio harveyi AI-2 quorum sensing system | Vibrio harveyi JMH597 AI-2 luminescence/OD600 ratio, 9 h; active compounds read low; strain lacks LuxN and CqsS sensors; 0 = neutral-control median | activity change, % at 7.5 µM | 0.4% of 300,000 active; in the data active = activity change below about -75%, passing the limit was not always enough; inconclusive = no clear call, values can overlap the other calls;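 note: luminescence divided by OD600 gain over 9 h not by final OD600 alone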
proKLK7 act = activates the human kallikrein-7 zymogen | AID 652039 | 0.9% of 370,000 active | activation, % at 7 µM | purified proKLK7, EDANS-DABCYL substrate fluorescence; 100% is mature enzyme control, 0% vehicle;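 active = activation above the mean of all tested compounds plus 3 SD, computed per campaign excluding outliers beyond control limits, cut at about 13% in these data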
Runt-SMMHC FRET = blocks binding of human RUNX1 Runt domain to CBFb-SMMHC | inhibition, % at 20 µM | Cerulean-Runt/Venus-CBFb-SMMHC FRET ratio 530/480, 1 h | 0.74% of 220,000 active;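 active = mean inhibition across duplicate retests at 20 µM reaching about 50%, limit read from the data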;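 note: 0% = DMSO wells and 100% = wells with excess untagged CBFb-SMMHC; inhibitors lower the FRET ratio by blocking Runt binding to CBFb-SMMHC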
Numbers without * were called inactive; ? = inconclusive; . = no result shown.

SMILES	Wee1 stabilizer	Runt-CBFb FRET	RanGTP-Imp inh	AI-2 QS modul	proKLK7 act	Runt-SMMHC FRET
O=[N+]([O-])c1ccccc1S(=O)(=O)N1CCN(c2ccccc2)CC1	.	.	5	-16	1	.
O=C(NN1C(=O)c2ccccc2NC12CCCCC2)c1ccccc1	0	.	1	31	3	6
CN[C@H]1C[C@H]2c3[nH]c4c(-c5ccc6c(c5)OCO6)cccc4c3CCN2C(=O)[C@H]1[C@H](C)O	.	.	.	.	0	.
CN(C)c1nc(Oc2ccc(C(=O)OCC(=O)Nc3ccccc3)cc2)nc(N(C)C)n1	9.1*	0	?	9	0	1
COc1ccc(Cn2nnnc2CN(CCCN2CCOCC2)Cc2cc3cc(OC)ccc3[nH]c2=O)cc1	-3	0	1	21	1	-2
O=C(O)/C=C/c1ccc([N+](=O)[O-])o1	-3	2	8	6	1	0
O=C(COc1ncnc2ccccc12)NCCC1=CCCCC1	0	-3	?	-35	1	23
O=C(Nc1ccn(Cc2c(F)c(F)cc(F)c2F)n1)c1ccc(COc2ccccc2Cl)cc1	-1	0	1	7	.	2
Cc1cccc(NC(=O)CSc2nnc(-c3ccco3)o2)c1C	3	1	-3	53	0	-2
COCc1cc(N2CCNC[C@H]2C)ccc1N1C[C@@H](C)O[C@@H](C)C1	.	.	.	.	1	.
Cc1cc(NC(=O)CSc2nnc(-c3ccccc3)n2C)no1	4	2	5	16	0	-3
N#C/C(=C\Nc1ccc(Cl)cc1)S(=O)(=O)c1ccccn1	1	0	1	7	0	-3
Cc1ccc(S(=O)(=O)N(C(=O)c2ccco2)c2cc3sc(=O)oc3c3ccccc23)cc1	-1	11	2	5	0	37
CC(C)Oc1cccc(C(=O)Nc2ccc(Br)cc2F)c1	9.1*	-2	-1	20	1	-4
COC(=O)C1=C(C)N(Cc2ccccc2C(F)(F)F)C(=NCc2ccc(OC)cc2)NC1c1ccc(F)cc1 (configuration not stated)	.	.	.	.	1	.
CCc1nn(-c2ccccc2)c2c1-c1cc(OC)c(OC)cc1C1(N2)C(=O)Nc2ccccc21 (configuration not stated)	2	0	31*	21	-1	0
CN(C)c1nc(-c2ccccc2)c2cc(Cl)ccc2n1	.	.	21*	8	0	.
Cc1ccc(NC(=O)COC(=O)CN2C(=O)NC3(CCCC3)C2=O)cc1S(=O)(=O)N(C)C	1	-44	1	8	0	-1
O=C1c2ccccc2NC2(CCCC2)N1N=C1CCCC1	0	2	1	19	9	2
O=C(Nc1cc(Cl)cc(Cl)c1)c1coc(=O)c(Br)c1	14*	4	4	12	-5	11
Cc1ccc(N/N=C(\Cc2nc3ccccc3[nH]2)c2ccccc2)cc1	16*	2	.	.	.	-6
Cc1sc(NC(=O)COc2ccccc2)c(C#N)c1-c1ccccc1	9.6*	1	1	32	0	0
Cc1ccc(/C=C2\SC(=S)N(CCCC(=O)Nc3cccc(C(=O)O)c3)C2=O)cc1	.	.	1	-4	-1	.
COc1ccc(-n2c(C)nc3cc(C(=O)NCc4ccco4)ccc32)cc1	-1	2	8	15	0	0
COc1cc(/C=C(\C#N)C(=O)NCc2cccs2)ccc1O	-1	23	4	11	0	58*
SMILES	Wee1 stabilizer	Runt-CBFb FRET	RanGTP-Imp inh	AI-2 QS modul	proKLK7 act	Runt-SMMHC FRET
CCOC(=O)NNc1ccc2nonc2c1[N+](=O)[O-]	2	9	1	-92*	.	20
O=C(O)c1c2c(nc3ccccc13)/C(=C/c1c(F)cccc1F)CCC2	.	.	75*	27	0	.
CCC(CC)c1nnc(NC(=O)CN2C(=O)c3ccccc3C2=O)s1	-2	1	2	-50	-1	-2
Cc1cc(C)c(C)c(OC(=O)c2sc(Cl)nc2C)c1	-3	-1	3	-10	0	-5
CC(C(=O)Nc1nc2ccccc2s1)n1cc([N+](=O)[O-])cn1 (configuration not stated)	0	-2	-1	-2	0	2
COC(=O)c1cc2c(c3c4cc(F)ccc4n(S(=O)(=O)c4cccc(C)c4)c13)C(=O)N(Cc1ccco1)C2	.	.	.	.	-1	.
N=c1c(C(=O)NC2CCCC2)cc2c(=O)n3ccccc3nc2n1Cc1ccccc1	.	.	177*	24	-2	.
OCCCNc1nc(-c2ccccc2)c2cc(Br)ccc2n1	.	.	33*	18	2	.
CSc1ccc(CN2CCC(C)(Oc3cnc(Cl)c4ccccc34)C2)cc1 (configuration not stated)	.	.	.	.	4	.
CC(=O)NS(=O)(=O)c1ccc(NC(=O)COc2ccc(C(=O)c3ccccc3)cc2)cc1	10*	-3	-2	24	0	0
COc1ccc(CNc2ccc(Br)cc2)cc1	10*	2	-3	-2	0	2
CCCCCN(C(=O)NC(=O)Nn1cnnc1)S(C)(=O)=O	9.9*	-1	0	13	-1	0
Cc1ccc(S(=O)(=O)[N-]c2nc3ccccc3nc2-n2cc[n+](Cc3ccccc3)c2)cc1	3	19	14*	20	-2	39
Cc1ccc(C(=O)Nc2c(-c3cccs3)c(=O)c3ccccc3n2C)cc1	9.1*	27	2	.	1	3
C=CCOC(=O)C1=C[C@@H](c2coc3ccccc3c2=O)[C@H](CCCO)[C@@H](OCC)O1	0	-3	-2	8	0	-3
CN1CCc2c(sc(NC(=O)c3ccc(S(=O)(=O)N4CCCCCC4)cc3)c2C(N)=O)C1	.	.	58*	24	.	.
COc1cc(OC)cc(C(=O)Nc2ccc(NC(=O)c3ccco3)c(Cl)c2)c1	9.7*	-3	2	31	2	-4
O=C(CSc1nnc(NC(=O)Cc2ccc(F)cc2)s1)NCc1ccco1	10*	-1	4	33	1	-11
FC(F)(F)c1nnc2c(Sc3ccccn3)nc3ccccc3n12	-2	16	8	3	0	51*
COc1cccc(/C=N/NC(=O)C(=O)N/N=C/c2cccc(OC)c2O)c1O	-2	-3	.	.	0	1
Cc1cccn2c(=O)c3cc(C(=O)NC4CCCCC4)c(=N)n(Cc4ccccc4)c3nc12	.	.	186*	23	-4	.
O=S(=O)(c1cccc(F)c1)N1CCN(c2nc(-c3cccnc3)nc3ccccc23)CC1	.	.	.	.	0	.
c1ccc2[nH]c(SN3CCOCC3)nc2c1	-3	4	.	.	.	62*
O=C(c1ccccc1)c1cnc(-c2ccccc2)s1	10*	1	-4	-30	0	-2
CCN1CCN(c2cc(-c3ccccc3)nc3cc(-c4cccc(F)c4)nn23)CC1	3	2	17*	4	-18	33
